M5 ag: CHRM5 agonism in calcium assay; activation, % at 3 µM; actives 0.19% (n = 360,000); P08912; CHO-K1 hM5 cells, Fluo-8 calcium fluorescence; 0% DMSO wells, 100% maximal acetylcholine response;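 active means activation above the run's mean over test compounds plus 3 SD, cut at about 23% in these data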;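 further: signal is peak over basal fluorescence ratio across the kinetic read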
M4 ag: agonists of human muscarinic M4 receptor (CHRM4). CHO-K1 hM4/Gqi5, Fluo-8 calcium fluorescence; vehicle 0%, full acetylcholine response 100%. activation, % at 3 µM. actives 0.14% (n = 360,000). AID 624127;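 active means activation above the run mean over all test wells plus 3 SD, cut at about 32% in these data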;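 further: peak over basal fluorescence ratio per well then scaled between controls; 0% = DMSO wells and 100% = acetylcholine at EC100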
Target sequence (P08173 whole entry, looked up): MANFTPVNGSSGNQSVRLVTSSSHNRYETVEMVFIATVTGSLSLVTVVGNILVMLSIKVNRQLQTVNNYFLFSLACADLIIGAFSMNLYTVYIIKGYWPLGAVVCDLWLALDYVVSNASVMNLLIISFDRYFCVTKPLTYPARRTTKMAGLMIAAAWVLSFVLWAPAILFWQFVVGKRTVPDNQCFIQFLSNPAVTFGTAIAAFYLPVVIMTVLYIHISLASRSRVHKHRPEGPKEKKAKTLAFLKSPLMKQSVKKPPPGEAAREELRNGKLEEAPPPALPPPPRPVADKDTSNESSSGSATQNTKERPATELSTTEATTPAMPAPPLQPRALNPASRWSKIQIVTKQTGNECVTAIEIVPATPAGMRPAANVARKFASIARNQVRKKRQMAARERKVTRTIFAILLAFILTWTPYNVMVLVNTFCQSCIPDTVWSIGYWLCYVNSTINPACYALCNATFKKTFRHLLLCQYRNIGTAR
CHRM5 PAM: positive allosteric modulators of human muscarinic M5 receptor; CHO-K1 hM5, Fluo-8 calcium, ACh EC20 PAM; 0% = ACh EC20, 100% = ACh EC100; activation, % at 3 µM; actives 0.3% (n = 360,000);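 active means activation above the run cutoff, the mean activation of all test compounds plus 3 SD, cut at about 18% in these data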
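Assay system: CHO-K1 hM5 cells. Also added: acetylcholine at EC20 concentration, added after compound. Dosing: 3 µM, single dose. Times: compound preincubation 140 s before EC20 acetylcholine addition. Signal: Fluo-8 calcium fluorescence. Measure: % activation relative to EC20 and EC100 ACh responses. Repeats: singlicate, one well per test compound.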
CHRM4 antagonist: CHRM4 antagonism in calcium assay; P08173; actives 0.73% (n = 360,000); inhibition, % at 3 µM; CHO-hM4 cells, ACh EC80, Fluo-8 calcium fluorescence;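 active means inhibition above its plate's cutoff, the mean inhibition of sample wells plus 3 SD, cut at about 27% in these data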;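 further: 0% = acetylcholine EC80 with DMSO and 100% = DMSO without agonist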
CHRM4 PAM: CHRM4 positive allosteric modulation | P08173 | activation, % at 3 µM | CHO-K1 hM4/Gqi5, Fluo-8 calcium fluorescence, ACh EC20; 0% = ACh EC20, 100% = maximal ACh | actives 0.4% (n = 360,000) | AID 624126;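 active means activation above its plate's cutoff, the mean activation of sample wells plus 3 SD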
CHRM5 antagonist: antagonists of human muscarinic M5 receptor (CHRM5); P08912; CHO-hM5 cells, Fluo-8 calcium fluorescence, ACh EC80; AID 624040; inhibition, % at 3 µM; actives 0.59% (n = 360,000);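 active means inhibition above a per-plate cutoff, the mean of that plate's test compounds plus 3 SD, cut at about 27% in these data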;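 further: 0% = acetylcholine EC80 with DMSO and 100% = DMSO without agonist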
* hit, by the source's call; ! = not active in a repeat. This is a sample that favours compounds with a hit; in the whole collection about 1.9% have one here.

SMILES	M5 ag	M4 ag	CHRM5 PAM	CHRM4 antagonist	CHRM4 PAM	CHRM5 antagonist
CC1=CC(C/C(C)=C/COc2ccc3ccc(=O)oc3c2)OC1=O (stereo unspecified)	1.0	9.5	-2.1	-14.5	34.8*	6.9
CN(C)CC/C=C1/c2ccccc2Sc2c(O)cc(Cl)cc21	-6.3	2.3	-16.4	50.3*	-14.6	98.4*
O=C(Nc1ccc2c(c1)OCO2)c1ccc2sc([C@H]3C[C@H](O)[C@@H](CO)O3)nc2c1	0.2	1.4	-2.2	-19.5	16.1*	-4.2
COC(=O)c1cccc(N2C(=O)C[C@](Sc3ccc(C)cc3)(C(=O)OC)[C@H]2c2ccccc2)c1	-0.9	15.7	-15.6	26.6*	-11.8	5.0
O=C1c2cccc3cccc(c23)C(=O)N1CC1CCN(CC(O)COc2ccc3ccccc3c2)CC1 (stereo unspecified)	-2.2	26.3	-19.5	101.5*	-43.5	21.2
CCc1nc2ccc(C(=O)N(CC)CCN(C)C)cn2c1N(C)CCCc1ccccc1	-2.2	1.2	-10.7	27.0*	-14.7	3.7
O=C(Cn1ncc2c([nH]c3ccccc32)c1=O)NCCCN1CCN(c2ccccc2)CC1	-5.8	6.2	-2.5	0.6	-0.6	1.3
O=C(Nc1cccc(F)c1)Nc1cccc(Cl)c1	14.1	19.6	-16.4	7.6	-9.1	27.7*
O=C(C1=C(O)C(=O)N(CCN2CCOCC2)C1c1cccc(O)c1)c1cc2ccccc2o1 (stereo unspecified)	-3.0	1.9	-0.7	-3.0	18.9*	3.1
O=C(NCCN1C(=O)S/C(=C\c2ccc(Cl)cc2Cl)C1=O)C1=COCCO1	-4.2	3.1	0.1	2.8	-1.3	3.0
Cn1cc(CN2CCCCC2C(=O)Nc2ccc(-n3cccn3)cc2)cn1 (stereo unspecified)	-6.7	0.3	-6.6	1.2	-0.3	27.3*
O=C(NCc1ccccc1)C(c1ccccc1)n1c(C2CC2)nc2ccccc21 (stereo unspecified)	-5.3	3.9	-3.5	-12.3	4.0	-5.8
CCNC(=O)CC1C(=O)N(c2ccccc2)C(=O)N1CCC(C)C (stereo unspecified)	-2.3	0.3	5.3	-4.1	25.1*	7.5
Cc1nc2ccc(C(=O)N3CCN(C(=O)c4ccco4)CC3)cn2c1N(C)C(=O)CCc1ccccc1	-1.5	2.0	-3.6	-6.1	0.0	11.5
CC1(C)C(=O)N(c2ccccc2)C(=O)c2ccccc21	0.4	17.2	-16.3	-8.2	-15.6	7.5
CCc1sc(C(=O)Nc2ncccc2O)cc1C	-5.1	-0.5	-7.0	-5.4	20.4*	-2.0
CCOc1ccc(CSc2nc(C)cc(COC)c2C#N)cc1OCC	-4.8	-1.2	-6.7	-0.5	0.2	13.4
O=C1/C(=C/c2ccc(F)c(F)c2)CSc2sccc21	-7.2	-0.8	-0.4	-4.3	37.2*	-5.5
CCCNC(=O)CN(c1ccccc1)S(=O)(=O)c1ccc(OC)c(OC)c1	-1.5	2.7	7.4	-12.5	7.4	-12.0
CCCCN(C)c1c(C)nc2ccc(C(=O)NCCOc3ccc(OC)cc3)cn12	0.1	12.4	-24.3	10.3	-9.4	29.3*
CCN1/C(=C/c2ccc3ccccc3[n+]2CC)C=Cc2ccccc21	0.0	7.0	-13.2	44.8*	-12.5	29.0*
CC(=O)c1ccc(N2CCN(C(=O)C3(S(=O)(=O)c4ccc(Cl)cc4)CC3)CC2)cc1	3.1	7.3	-7.0	0.2	-5.2	-3.9
CNC(=O)c1cc(C(=O)c2ccc(C(F)(F)F)cc2F)c[nH]1	0.2	1.9	-4.3	4.6	4.5	8.6
C=CC(=O)N=c1sc2ccccc2n1-c1ccccc1	-2.1	3.1	-12.2	-5.7	-7.3	-3.6
CCN(CC)S(=O)(=O)c1ccc(Cl)c(C(=O)Nc2ccc(Cl)cc2[N+](=O)[O-])c1	2.5	10.2	-16.0	24.8	-22.0	30.0*
SMILES	M5 ag	M4 ag	CHRM5 PAM	CHRM4 antagonist	CHRM4 PAM	CHRM5 antagonist
O=C(Nc1cccnc1)c1ccc(S(=O)(=O)c2ccccc2)cc1	1.9	2.3	-5.7	-0.8	-4.8	-7.5
COc1ccccc1C(=O)NC(=O)CSc1nncn1C(C)C	2.3	1.9	2.5	4.4	12.6	-0.6
O=C(COC(=O)[C@H](Cc1ccccc1)NC(=O)c1ccco1)Nc1ccccc1OC(F)F	2.7	7.2	-3.1	-9.2	7.0	-6.0
O=C(COC(=O)c1cc(=O)[nH]c2ccccc12)Nc1ccccc1F	1.7	7.5	-4.7	-1.8	-2.3	19.4
CC1=CC2=NC(=O)/C(=C/c3coc4ccc(Cl)cc4c3=O)C(=N)N2O1	83.1*	44.9*	-29.2	23.3	-13.8	40.5*
O=C1CC(N2CCN(C/C=C/c3ccccc3)CC2)C(=O)N1CCc1ccccc1 (stereo unspecified)	3.1	20.5	-24.0	21.2	-11.4	6.7
C[C@@H](NC(=O)c1nc[nH]c1C(=O)NCC(=O)OCc1ccccc1)c1ccccc1	-3.7	24.7	-34.7	19.6	-11.1	27.8*
CCCn1c(Cc2ccccc2)n[nH]c1=S	-7.2	1.5	-5.2	4.0	4.2	4.6
CCOC(=O)Cn1c(=N)n(CCOc2ccc3ccccc3c2)c2ccccc21	6.1	39.4*	-20.5	9.4	-8.9	10.0
O=C(Nc1cccn(Cc2ccc(F)cc2)c1=O)NC1CCCCC1	1.1	1.8	-2.7	1.9	-5.7	2.2
CCN(CC)CC#CCC1(O)c2ccccc2-c2ccccc21	-6.4	1.3	-25.1	17.0	-11.1	23.3
COC(=O)c1ccc(N2C(c3ccsc3)=Cc3cc4c(cc3C2CC(=O)c2ccco2)OCO4)cc1 (stereo unspecified)	-7.1	-1.2	-9.6	30.1*	-13.5	0.6
CC1(C)CC(=O)C2=C(C1)NC(=O)CC2c1cc2c(cc1Br)OCO2 (stereo unspecified)	-3.1	2.9	-1.9	-0.6	24.0*	2.8
CN(C)CC/C=C1/c2ccccc2COc2ccc(CC(=O)O)cc21	-1.8	0.1	-10.6	4.4	-3.1	6.9
O=S(=O)(Nc1cccc2ncccc12)c1cccc(C(F)(F)F)c1	7.0	4.6	-10.1	8.7	-1.1	1.5
O=C(COC(=O)CC1CC2CCC1C2)Nc1cccc(S(=O)(=O)NC2=NCCCCC2)c1 (stereo unspecified)	0.0	9.5	-6.2	-0.7	-3.0	7.4
Cc1cc(N2C(=O)C(O)=C(C(=O)c3cccs3)C2c2ccc(F)cc2)no1 (stereo unspecified)	5.2	-2.0	19.3*	-24.9	27.6	-9.8
CCN(CC)S(=O)(=O)c1ccc(OCCNS(C)(=O)=O)cc1	-0.6	1.5	-15.0	-2.5	-6.7	29.4*

Screens from PubChem BioAssay.
